{"data": "Assay results from different studies", "target": "Cytochrome P450 2C8 (CYP2C8, Homo sapiens, UniProt P10632)", "observed": "enzyme activity", "action": "inhibitor", "note": "Lines come from different studies, so protocols differ."}
{"Structure (SMILES)": "N#C[C@H](C[C@@H]1CCCNC1=O)NC(=O)[C@H](CC1CC1)NC(=O)c1cc2cccc(Cl)c2[nH]1", "host": "human", "sample": "liver microsomes", "measurement": "IC50", "result": "3.9 µM"}
{"Structure (SMILES)": "Cc1ccc2nc(-c3ccccc3)c(CNc3ccc(F)cc3)n2c1", "measurement": "IC50", "result": "1 µM"}
{"Structure (SMILES)": "Cc1cc2c(F)c(Oc3ncnn4cc(OC[C@@H](C)O)c(C)c34)ccc2[nH]1", "method": "fluorescence", "time": "15 min", "measurement": "IC50", "result": "3.08 µM"}
{"Structure (SMILES)": "Cc1cc(C)c2c(c1)[C@@H](N(Cc1cc(C(F)(F)F)cc(C(F)(F)F)c1)c1nnn(C)n1)CCCN2C[C@H]1CC[C@H](C(=O)O)CC1", "host": "human", "sample": "liver microsomes", "pH": "pH 7.4", "measurement": "Ki", "result": "1300 nM"}
{"Structure (SMILES)": "Ic1ccc(CSCn2ccnc2)cc1", "time": "30 min", "pH": "pH 7.4", "measurement": "IC50", "result": "0.566 µM"}
{"Structure (SMILES)": "C[C@@H](c1ccc2nccn2c1)n1nnc2ncc(-c3cnn(C)c3)nc21", "host": "human", "sample": "liver microsomes", "pH": "pH 7.4", "measurement": "IC50", "result": "16 µM"}
{"Structure (SMILES)": "C=CC(=O)Nc1cc(Nc2nccc(Nc3cc(Cl)c(F)cc3C(C)(C)O)n2)c(OC)cc1N1CC[C@@H](N(C)C)C1", "host": "human", "sample": "liver microsomes", "measurement": "IC50", "result": "> 30 µM"}
{"Structure (SMILES)": "NS(=O)(=O)NCCNc1nonc1C(=NO)Nc1ccc(F)c(Br)c1", "measurement": "IC50", "result": "> 10 µM"}
{"Structure (SMILES)": "CCc1cc(/C(C)=N/OCc2ccc(C3CCCCC3)c(C(F)(F)F)c2)ccc1CN1CC(C(=O)O)C1", "host": "human", "sample": "liver microsomes", "time": "20 min", "measurement": "IC50", "result": "> 1.1 µM"}
{"Structure (SMILES)": "COc1ccn2c(Nc3ccccc3F)c(-c3ccncn3)nc2c1", "measurement": "IC50", "result": "1 µM"}
